In ChEMBL document CHEMBL1125740, “Heterocyclic quinones. 17. A new in vivo active antineoplastic drug: 6,7-bis(1-aziridinyl)-4-[[3-(N,N-dimethylamino)propyl]amino]-5,8- quinazolinedione” (J Med Chem, 1991):
“And” between values parts separate entries of the source, which are not always exact repeats. Equal entries are not always repeated.

Tests used:
P388 [1] = test: Compound was evaluated in vivo for antitumor activity after intraperitoneal administration against P388/L-PAM(14) for change in body weight at an optimal dose of 0.1 mg/kg/injection at 1,2,3,4 day schedule.; assay type: functional, Mus musculus
P388 [2] = test: Compound was evaluated in vivo for antitumor activity after intraperitoneal administration against P388/L-PAM(14) for median day of death at an optimal dose of 0.25 mg/kg/injection at 1,4,7,11 day schedule.; assay type: functional, Mus musculus
L1210 [3] = test: Compound was evaluated in vivo for antitumor activity after intraperitoneal administration against L1210(935)for % increase in life span at an optimal dose of 0.2 mg/kg/injection at 1-4 day schedule.; assay type: functional; details: Mus musculus, L1210, ip
How it was run: (§1)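 L1210 leukemia, maintained in DBA/2 mice, was given ip as 10⁵ cells on day 0 to F1 hybrid or strain-of-origin mice over 18 g, in groups of 8. Dosing was ip from day 1, and mortality was checked daily. Median day of death counts dying mice only. %ILS = 100×(treated − control median day of death)/control median. Tumor-free survivors were counted on day 60. Weight change is g/mouse at nadir.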

M5076 = test: Compound was evaluated in vivo for antitumor activity against M5076 after injecting the compound intravenously for median tumor burden; assay type: functional, Mus musculus
L1210 [4] = test: Compound was evaluated in vivo for antitumor activity after intraperitoneal administration against L1210(935) for tumor free survivors at an optimal dose of 1 mg/kg/injection at 1 day schedule.; assay type: functional, Mus musculus; how it was run: as §1
P388 [5] = test: Compound was evaluated in vivo for antitumor activity after intraperitoneal administration against P388 (1313) for mortality range at an optimal dose of 0.25 mg/kg/injection; assay type: functional, Mus musculus
B16 [6] = test: Compound was evaluated in vivo for antitumor activity against […] B16 melanoma 1 after injecting the compound intravenously for optimal dose; assay type: functional, Mus musculus
L1210 [7] = test: Compound was evaluated in vivo for antitumor activity after intraperitoneal administration against L1210(935)for change in body weight at an optimal dose of 0.5 mg/kg/injection at 1 day schedule.; assay type: functional, Mus musculus; how it was run: as §1
B16 [8] = test: Compound was evaluated in vivo for antitumor activity against B16 melanoma after injecting the compound intravenously for percent T/C (value in parentheses indicates the day of evaluation); assay type: functional, Mus musculus
How it was run: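 30-60 mg tumor fragments implanted sc by trocar on day 0 into C57Bl/6-derived hosts (B16) or C3H/He-derived hosts (16/C). Drug given iv on days 6, 9 and 13 (B16) or 6, 9 and 12 (16/C), 10 mice per group. Tumors measured by caliper. T/C % taken from median tumor burden of treated vs control groups on day 15 (B16) or day 14 (16/C). Body weight change per mouse recorded at nadir.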

L1210 [9] = test: Compound was evaluated in vivo for antitumor activity after intraperitoneal administration against L1210(935) for median day of death at an optimal dose of 0.2 mg/kg/injection at 1-4 day schedule.; assay type: functional, Mus musculus; how it was run: as §1
P388 [10] = test: Compound was evaluated in vivo for antitumor activity after intraperitoneal administration against P388/L-PAM(14) for tumor free survivors at an optimal dose of 0.2 mg/kg/injection at 1,2,3,4 day schedule.; assay type: functional, Mus musculus
P388 [11] = test: Compound was evaluated in vivo for antitumor activity after intraperitoneal administration against P388/L-PAM(14) for total dose at an optimal dose of 0.4 mg/kg/injection at 1,2,3,4 day schedule.; assay type: functional, Mus musculus
B16 [12] = test: Compound was evaluated in vivo for antitumor activity against B16 melanoma 2 after injecting the compound intravenously for toxicity related death.; assay type: functional, Mus musculus
L1210 [13] = test: Compound was evaluated in vivo for antitumor activity after intraperitoneal administration against L1210(935) for tumor free survivors at an optimal dose of 0.125 mg/kg/injection at 1,4,7,11 day schedule.; assay type: functional, Mus musculus; how it was run: as §1
P388 [14] = test: Compound was evaluated in vivo for antitumor activity after intraperitoneal administration against P388/L-PAM(14) for total dose at an optimal dose of 0.5 mg/kg/injection at 1,4,7,11 day schedule.; assay type: functional, Mus musculus
[15] = Compound was evaluated in vivo for antitumor activity against mammary adenocarcinoma 16/C after injecting the compound intravenously for median; assay type: functional, Mus musculus
P388 [16] = test: Compound was evaluated in vivo for antitumor activity after intraperitoneal administration against P388 (1313) for tumor free survivors at an optimal dose of 0.25 mg/kg/injection; assay type: functional, Mus musculus
L1210 [17] = test: Compound was evaluated in vivo for antitumor activity after intraperitoneal administration against L1210(935)for % increase in life span at an optimal dose of 0.1 mg/kg/injection at 1-4 day schedule.; assay type: functional; details: Mus musculus, L1210, ip; how it was run: as §1
P388 [18] = test: Compound was evaluated in vivo for antitumor activity after intraperitoneal administration against P388 (1313) for % increase in life span at an optimal dose of 0.25 mg/kg/injection; assay type: functional; details: Mus musculus, P388, ip
P388 [19] = test: Compound was evaluated in vivo for antitumor activity after intraperitoneal administration against P388 (1313) for total dose at an optimal dose of 0.2 mg/kg/injection; assay type: functional, Mus musculus
P388 [20] = test: Compound was evaluated in vivo for antitumor activity after intraperitoneal administration against P388/L-PAM(14) for total dose at an optimal dose of 0.2 mg/kg/injection at 1,2,3,4 day schedule.; assay type: functional, Mus musculus
[21] = Compound was evaluated in vivo for antitumor activity against colon adenocarcinoma 38 after injecting the compound intravenously for toxicity related death.; assay type: functional, Mus musculus
P388 [22] = test: Compound was evaluated in vivo for antitumor activity after intraperitoneal administration against P388/L-PAM(14) for median day of death at an optimal dose of 0.5 mg/kg/injection at 1,4,7,11 day schedule.; assay type: functional, Mus musculus
P388 [23] = test: Compound was evaluated in vivo for antitumor activity after intraperitoneal administration against P388/L-PAM(14) for tumor free survivors at an optimal dose of 0.125 mg/kg/injection at 1,4,7,11 day schedule.; assay type: functional, Mus musculus
P388 [24] = test: Compound was evaluated in vivo for antitumor activity after intraperitoneal administration against P388/L-PAM(14) for mortality range at an optimal dose of 0.2 mg/kg/injection at 1,2,3,4 day schedule.; assay type: functional, Mus musculus
B16 [25] = test: Compound was evaluated in vivo for antitumor activity against B16 melanoma 1 after injecting the compound intravenously for percent T/C (value in parentheses indicates the day of evaluation); assay type: functional, Mus musculus
P388 [26] = test: Compound was evaluated in vivo for antitumor activity after intraperitoneal administration against P388/L-PAM(14) for total dose at an optimal dose of 0.125 mg/kg/injection at 1,4,7,11 day schedule.; assay type: functional, Mus musculus
L1210 [27] = test: Compound was evaluated in vivo for antitumor activity after intraperitoneal administration against L1210(935) for mortality range at an optimal dose of 0.4 mg/kg/injection at 1-4 day schedule.; assay type: functional, Mus musculus; how it was run: as §1
P388 [28] = test: Compound was evaluated in vivo for antitumor activity after intraperitoneal administration against P388 (1303) for mortality range at an optimal dose of 0.75 mg/kg/injection; assay type: functional, Mus musculus
P388 [29] = test: Compound was evaluated in vivo for antitumor activity after intraperitoneal administration against P388/L-PAM(14) for median day of death at an optimal dose of 0.5 mg/kg/injection at one day schedule.; assay type: functional, Mus musculus
P388 [30] = test: Compound was evaluated in vivo for antitumor activity after intraperitoneal administration against P388 (1313) for mortality range at an optimal dose of 0.5 mg/kg/injection; assay type: functional, Mus musculus
P388 [31] = test: Compound was evaluated in vivo for antitumor activity after intraperitoneal administration against P388/L-PAM(14) for change in body weight at an optimal dose of 0.2 mg/kg/injection at 1,2,3,4 day schedule.; assay type: functional, Mus musculus

For `CN(C)CCCNc1ncnc2c1C(=O)C(N1CC1)=C(N1CC1)C2=O`, the “Change in body weight” value (P388 [1]) was 0.5 g mouse-1, the “Median day of death” value (P388 [2]) was 16.5 and the ILS at 0.2 mg/kg (L1210 [3]) was 27%. For the same compound, the Tumor burden (M5076) was 29, the Survivors (L1210 [4]) was 0 and the Mortality (P388 [5]) was 27 days. For the same compound, the Optimal dose (B16 [6]) was 0.2 mg/kg, the “Change in body weight” value (L1210 [7]) was 0.3 g mouse-1 and the T/C (B16 [8]) was 41% and 78%. The “Median day of death” value (L1210 [9]) was 14, the Survivors (P388 [10]) was 0 and the Total dose (P388 [11]) was 1.6 mg/kg. For the same compound, the Toxicity (B16 [12]) was 0, the Survivors (L1210 [13]) was 0 and the Total dose (P388 [14]) was 2 mg/kg. The Tumor burden [15] was 895 mg, the Survivors (P388 [16]) was 0 and the ILS at 0.1 mg/kg (L1210 [17]) was 27%. The ILS at 0.25 mg/kg (P388 [18]) was 58%, the Optimal dose (P388 [19]) was 0.8 mg/kg and the Total dose (P388 [20]) was 0.8 mg/kg. The Toxicity [21] was 0, the “Median day of death” value (P388 [22]) was 22.5 and the Survivors (P388 [23]) was 0. For the same compound, the Mortality (P388 [24]) was 20 days, the T/C (B16 [25]) was 76% and the Total dose (P388 [26]) was 0.5 mg/kg. The Mortality (L1210 [27]) was 20 days, the Mortality (P388 [28]) was 65 days and the “Median day of death” value (P388 [29]) was 18. The Mortality (P388 [30]) was 30 days and the Change of weight (P388 [31]) was 1.7 g mouse-1.
